Experimental data: ChEMBL document CHEMBL3860103, “Antibacterial and Antibiofilm Activity of Cationic Small Molecules with Spatial Positioning of Hydrophobicity: An in Vitro and in Vivo Evaluation” (J Med Chem, 2016)
Activity calls are given as the source filed them. The calls are words filed in the database; no cut-off is given here.

Columns and labels:
[1] = system: Escherichia coli; assay: Antibacterial activity against Escherichia coli incubated for 24 hrs; format: functional
Summary of the method: (§1)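 Broth microdilution: 6 h cultures diluted to ~10^5 CFU/mL in medium; compounds 2-fold serially diluted in water, mixed 1:3 with bacterial suspension. Incubated 24 h, 37 °C; OD600 read. MIC = concentration with OD similar to medium-only control. Triplicate wells, experiments repeated at least twice.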

[2] = Induction of hemolysis in human RBC incubated for 1 hr; format: cell-based, Erythrocyte; conditions: red blood cells
Summary of the method: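 Washed human RBCs from heparinized blood, 5 vol% in PBS, mixed 3:1 with serially diluted compounds; 1 h at 37 °C. Centrifuged; supernatant A540 read. Hemolysis % = (A−A0)/(Atotal−A0)×100, with water as 0% and 0.1 vol% Triton X-100 as full lysis.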

[3] = system: Staphylococcus aureus; assay: Antibacterial activity against Staphylococcus aureus incubated for 24 hrs; format: functional; summary of the method: as §1
[4] = system: Staphylococcus aureus; assay: Antibacterial activity against methicillin-resistant Staphylococcus aureus incubated for 24 hrs; format: functional
Summary of the method: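 MRSA (ATCC 33591) from a 6 h culture (~10^9 CFU/mL), diluted to ~10^5 CFU/mL in medium. Compounds in water, 2-fold serial dilutions, combined with the bacteria at 1:3 by volume and incubated 24 h at 37 °C. OD600 read. MIC is the lowest concentration whose OD matches the media-only control. Triplicate wells; experiments repeated at least twice.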

[5] = system: Staphylococcus aureus; assay: Antibacterial activity against Staphylococcus aureus infected in BALB/c mouse model of superficial skin infection and biofilm formation assessed as reduction in bacterial load in skin at 40 mg/kg applied topically once daily for 4 days and measured 18 hrs after last dose by FEI field emission scanning electron microscopy relative to un-treated control; format: functional, organism-based
Summary of the method: (§2)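 Female BALB/c mice (6–8 weeks, 18–22 g) made neutropenic with cyclophosphamide i.p. (150 mg/kg, then 100 mg/kg 3 days later), anesthetized, backs shaved, wounded and infected with MRSA ATCC 33591. After 24 h biofilm formation, 40 mg/kg applied topically to wound once daily for 4 days (n = 5/group; untreated control). Skin collected 18 h after last dose for CFU/g; portions formalin-fixed for SEM.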

[6] = system: Staphylococcus aureus; assay: Antibacterial activity against Staphylococcus aureus infected in BALB/c mouse model of superficial skin infection and biofilm formation assessed as reduction in bacterial load in skin at 40 mg/kg applied topically once daily for 4 days and measured 18 hrs after last dose; format: functional; summary of the method: as §2
[7] = system: Staphylococcus aureus; assay: Induction of membrane depolarization in Staphylococcus aureus at 32 ug/ml after 0 to 20 mins by […] dye based assay; format: functional
Summary of the method: (§3)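 Membrane-potential dye DiSC3(5) taken up by S. aureus or E. coli; depolarization followed as rise in dye fluorescence after adding compounds at 32 µg/mL.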

[8] = Selectivity index, ratio of HC50 for induction of hemolysis in human RBC to MIC for Staphylococcus aureus
[9] = system: Staphylococcus aureus; assay: Induction of membrane permeabilization in Staphylococcus aureus at 32 ug/ml after 0 to 20 mins by propidium iodide dye based assay; format: functional
Summary of the method: (§4)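 Membrane permeabilization of S. aureus or E. coli followed as increase in propidium iodide fluorescence after adding compounds at 32 µg/mL.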

[10] = Selectivity index, ratio of HC50 for induction of hemolysis in human RBC to MIC for Escherichia coli
[11] = system: Escherichia coli; assay: Induction of membrane depolarization in Escherichia coli at 32 ug/ml after 0 to 20 mins by […] dye based assay; format: functional; summary of the method: as §3
[12] = system: Escherichia coli; assay: Induction of membrane permeabilization in Escherichia coli at 32 ug/ml after 0 to 20 mins by propidium iodide dye based assay; format: functional; summary of the method: as §4
[13] = system: Escherichia coli; assay: Induction of biofilm disruption in Escherichia coli after 24 hrs by confocal laser-scanning microscopy; format: functional
Summary of the method: (§5)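 Biofilms grown on glass coverslips from ~10^5 CFU/mL: S. aureus in nutrient medium + 1% glucose + 1% NaCl, 24 h; E. coli in M9 + 0.5% glycerol + 0.02% casamino acid, 72 h; stationary, 37 °C. After PBS wash, treated 24 h at 37 °C with 32 µg/mL in the same medium; media-only control. Stained with SYTO 9 (5 µM), imaged by confocal microscopy.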

[14] = system: Staphylococcus aureus; assay: Induction of biofilm disruption in Staphylococcus aureus after 24 hrs by confocal laser-scanning microscopy; format: functional; summary of the method: as §5
[15] = Induction of membrane hydration changes in Laurdan dye containing DPPG:DPPE (88:12) liposomes assessed as reduction in general polarization at 25 to 100 ug/ml by luminescence spectrometry; format: physicochemical
Summary of the method: (§6)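 Liposomes of 0.5 mM DPPG:DPPE (88:12) or 0.5 mM DPPC with Laurdan (lipid:dye 100:1), hydrated in PBS pH 7.4, 10 freeze–thaw cycles, sonicated 15 min at 70 °C. Compounds added in PBS (lipid:compound 7.4:1), tested at 25, 50, 100 µg/mL; emission at 440 and 490 nm (ex 350 nm), 37 °C. GP = (I440−I490)/(I440+I490).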

[16] = Toxicity in HEK293 cells assessed as induction of cell death at 32 ug/ml incubated for 24 hrs by calcein AM and propidium iodide dye based fluorescence microscopy; conditions: human, hek293, 24 h
Summary of the method: (§7)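 HEK 293 cells seeded ~10^4 cells/well, treated with compounds for 24 h (16, 32 or 64 µg/mL); 0.1% Triton X positive, untreated negative control. Stained with calcein AM (2 µM) and PI (4.5 µM) 15 min at 37 °C, 5% CO2; imaged by fluorescence microscopy, 20X objective.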

[17] = Induction of membrane hydration changes in Laurdan dye containing DPPC liposomes assessed as reduction in general polarization at 25 to 100 ug/ml by luminescence spectrometry; format: physicochemical; summary of the method: as §6
[18] = system: Mus musculus; assay: Toxicity in topically dosed mouse assessed as induction of skin darkening at 200 mg/kg after 14 days by OECD425 guidelines based method; format: organism-based; conditions: in vivo, topical_or_ocular, 336 h
[19] = system: Mus musculus; assay: Toxicity in topically dosed mouse assessed as induction of less fur appearance at 200 mg/kg after 14 days by OECD425 guidelines based method; format: organism-based; conditions: in vivo, topical_or_ocular, 336 h
[20] = Toxicity in HEK293 cells assessed as induction of cell death at 64 ug/ml incubated for 24 hrs by calcein AM and propidium iodide dye based fluorescence microscopy; conditions: human, hek293, 24 h; summary of the method: as §7
[21] = Toxicity in HEK293 cells assessed as cell density level at 16 ug/ml incubated for 24 hrs by calcein AM and propidium iodide dye based fluorescence microscopy; conditions: human, hek293, 24 h; summary of the method: as §7
[22] = Toxicity in HEK293 cells assessed as partial induction of cell death at 32 ug/ml incubated for 24 hrs by calcein AM and propidium iodide dye based fluorescence microscopy; conditions: human, hek293, 24 h; summary of the method: as §7

Row | Compound | MIC [1] [µg/mL] | HC50 at 1 h [2] [µg/mL] | MIC [3] [µg/mL] | MIC [4] [µg/mL] | other results
1 | CCCCCCCCCCNC(=O)C[N+](C)(C)CCCCCCCCCCCC[N+](C)(C)CC(=O)NCCCCCCCCCC.[Br-].[Br-] | 500 | 50 | 31 | 62 | 
2 | CC(=O)O[C@H]1C[C@@]2(C)[C@@H](C[C@@H](O)[C@H]3[C@@]4(C)CC[C@@H](O)[C@@H](C)[C@@H]4CC[C@@]32C)/C1=C(\CCC=C(C)C)C(=O)O [FUSIDIC ACID] |  |  |  |  | Activity [5]: Active; Activity [6]: 2.2 log10CFU/g
3 | CCCCCCNC(=O)C[N+](C)(C)CCCCCCCCCC[N+](C)(C)CC(=O)NCCCCCC.[Br-].[Br-] | 6 | > 1000 | 4 | 4 | Activity [7]: Active; Selectivity Index [8]: 310; Activity [9]: Active; Selectivity Index [10]: 207; Activity [11]: Active; Activity [12]: Active
4 | CCCCCCCCNC(=O)C[N+](C)(C)CCCC[N+](C)(C)CC(=O)NCCCCCCCC.[Br-].[Br-] | 8 | 310 | 2 | 3.9 | 
5 | CCCCCCCCCC[N+](C)(C)CCCCCCCCCC |  |  |  |  | MBEC [13]: Active; MBEC [14]: Active
6 | CCCCCCNC(=O)C[N+](C)(C)CCCC[N+](C)(C)CC(=O)NCCCCCC.[Br-].[Br-] | 125 | > 1000 | 62.5 | 125 | 
7 | CCCCCCCCNC(=O)C[N+](C)(C)CCCCCC[N+](C)(C)CC(=O)NCCCCCCCC.[Br-].[Br-] | 6 | 300 | 2 | 4 | Activity [7]: Active; Selectivity Index [8]: 150; Activity [9]: Active; Selectivity Index [10]: 50; Activity [11]: Active; Activity [12]: Active
8 | CCCCCCCCCCNC(=O)C[N+](C)(C)CCCC[N+](C)(C)CC(=O)NCCCCCCCCCC.[Br-].[Br-] | 2 | 60 | 2 | 2 | Activity [15]: Active; Activity [16]: Toxic; Activity [7]: Active; Activity [17]: Active; Activity [18]: Toxic; Activity [19]: Toxic; Selectivity Index [8]: 30; Activity [9]: Active; Selectivity Index [10]: 30; Activity [11]: Active; Activity [20]: Toxic; MBEC [14]: 31.2 to 62.5 µg/mL; Activity [12]: Active; Activity [21]: Toxic
9 | CCCCCCCCCCNC(=O)C[N+](C)(C)CCCCCCCC[N+](C)(C)CC(=O)NCCCCCCCCCC.[Br-].[Br-] | 4 | 55 | 2 | 2 | 
10 | CCCCCCNC(=O)C[N+](C)(C)CCCCCCCC[N+](C)(C)CC(=O)NCCCCCC.[Br-].[Br-] | 31 | > 1000 | 16 | 31 | 
11 | CCCCCCCCNC(=O)C[N+](C)(C)CC[N+](C)(C)CC(=O)NCCCCCCCC.[Br-].[Br-] | 8 | 350 | 2 | 3.9 | 
12 | CCCCCCCCNC(=O)C[N+](C)(C)CCCCCCCCCC[N+](C)(C)CC(=O)NCCCCCCCC.[Br-].[Br-] | 1 | 100 | 1 | 2 | 
13 | CCCCCCCCCCNC(=O)C[N+](C)(C)CCCCCCCCCC[N+](C)(C)CC(=O)NCCCCCCCCCC.[Br-].[Br-] | 8 | 55 | 4 | 4 | 
14 | CCCCCCNC(=O)C[N+](C)(C)CCCCCC[N+](C)(C)CC(=O)NCCCCCC.[Br-].[Br-] | 125 | > 1000 | 62.5 | 125 | 
15 | CCCCCCCCNC(=O)C[N+](C)(C)CCCCCCCC[N+](C)(C)CC(=O)NCCCCCCCC.[Br-].[Br-] | 2 | 212 | 1 | 2 | Activity [7]: Active; Activity [22]: Toxic; Selectivity Index [8]: 182; Activity [9]: Active; Selectivity Index [10]: 106; Activity [11]: Active; Activity [20]: Toxic; Activity [12]: Active; Activity [21]: Toxic
16 | CCCCCCCCCCNC(=O)C[N+](C)(C)CC[N+](C)(C)CC(=O)NCCCCCCCCCC.[Br-].[Br-] | 4 | 65 | 2 | 2 | Activity [7]: Active; Selectivity Index [8]: 32; Activity [9]: Active; Selectivity Index [10]: 16; Activity [11]: Active; Activity [12]: Active
17 | CCCCCCCCNC(=O)C[N+](C)(C)CCCCCCCCCCCC[N+](C)(C)CC(=O)NCCCCCCCC.[Br-].[Br-] | 2 | 65 | 1 | 1 | 
18 | CCCCCCCCCCNC(=O)C[N+](C)(C)CCCCCC[N+](C)(C)CC(=O)NCCCCCCCCCC.[Br-].[Br-] | 2 | 58 | 2 | 2 | 
19 | CCCCCCCCCCCCCC[N+](C)(C)Cc1ccccc1 |  |  |  |  | MBEC [13]: Active; MBEC [14]: Active
20 | N,N,N-trimethylhexadecan-1-aminium bromide |  |  |  |  | MBEC [13]: Active; MBEC [14]: Active
21 | CCCCCCNC(=O)C[N+](C)(C)CC[N+](C)(C)CC(=O)NCCCCCC.[Br-].[Br-] | 250 | > 1000 | 125 | 250 | 
